This is a sample that favours compounds with a hit; in the whole collection about 1.7% have one here.
DNMT1 inh: human DNMT1 methyltransferase inhibitors, primary screen, biochemical, molecular beacon, fluorescence, HinP1I cleavage, uHTS. DNA (cytosine-5)-methyltransferase 1 (Homo sapiens), P26358. inhibition (reported as % activation of signal), % at 10 µM. 360,000 tested, 0.83% active. AID 588458, 2011; in the data active = inhibition above about 50%
SUMO1 PPI mod: modulators of SUMO1 protein-protein interactions, primary screen, biochemical, uHTS. Small ubiquitin-related modifier 1 (Homo sapiens), P63165. 360,000 tested, 0.33% active. AID 602429, 2012. inhibition, % at 20 µM. SUMO1 binding to a labelled peptide, TR-FRET, 1 h; in the data active = inhibition above about 37%
STEP block: STEP phosphatase inhibitors, primary screen, biochemical, fluorescence intensity, uHTS | Tyrosine-protein phosphatase non-receptor type 5 (Homo sapiens), P54829 | recombinant STEP, OMFP fluorogenic substrate | inhibition, % at 20 µM | 360,000 tested, 0.25% active | AID 588621, 2011;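 active = inhibition at 20 µM, scaled per plate between control wells, above about 37%, limit read from the data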;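 also: 0% = DMSO with enzyme and substrate and 100% = substrate only without enzyme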
Target sequence (P54829 whole entry, looked up): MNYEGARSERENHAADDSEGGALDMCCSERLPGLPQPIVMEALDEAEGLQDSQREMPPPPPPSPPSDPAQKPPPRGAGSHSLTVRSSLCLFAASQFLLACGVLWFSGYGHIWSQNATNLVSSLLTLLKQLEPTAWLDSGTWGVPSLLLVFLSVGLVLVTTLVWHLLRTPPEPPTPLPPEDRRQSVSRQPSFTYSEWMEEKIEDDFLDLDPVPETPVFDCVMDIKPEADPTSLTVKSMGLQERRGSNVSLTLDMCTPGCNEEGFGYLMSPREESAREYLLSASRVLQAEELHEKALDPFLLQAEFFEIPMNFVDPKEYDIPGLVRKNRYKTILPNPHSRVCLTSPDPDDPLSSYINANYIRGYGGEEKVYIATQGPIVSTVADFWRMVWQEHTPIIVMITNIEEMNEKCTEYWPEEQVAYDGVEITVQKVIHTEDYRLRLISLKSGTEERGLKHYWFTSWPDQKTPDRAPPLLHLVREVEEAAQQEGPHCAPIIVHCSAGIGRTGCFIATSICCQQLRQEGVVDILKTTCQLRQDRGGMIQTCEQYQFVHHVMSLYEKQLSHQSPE
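System: STEP (striatal-enriched tyrosine phosphatase) enzyme, cell-free; medium: Bis-Tris pH 6.0 buffer with DTT, detergent; dosing: 20 µM, 1% DMSO; times: reaction 20 min, ambient temperature; detection: fluorescence, 480/540 nm; read-out basis: normalized % inhibition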
LMPTP block: LMPTP phosphatase inhibitors, primary screen, biochemical, fluorescence intensity, uHTS; Low molecular weight phosphotyrosine protein phosphatase (Homo sapiens), P24666; recombinant LMPTP-A, OMFP fluorogenic substrate; inhibition, % at 20 µM; 360,000 tested, 0.22% active; AID 651560, 2012;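 active = compounds that cut the enzyme signal by at least half of the control window in the single-dose screen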;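 also: plate controls were DMSO wells with enzyme plus substrate for no effect and substrate without enzyme for full effect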
Target sequence (P24666 whole entry, looked up): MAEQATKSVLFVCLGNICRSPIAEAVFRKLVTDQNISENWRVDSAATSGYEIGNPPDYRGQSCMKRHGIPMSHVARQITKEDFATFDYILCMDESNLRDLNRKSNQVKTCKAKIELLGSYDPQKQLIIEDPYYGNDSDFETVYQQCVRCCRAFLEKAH
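Test system: LMPTP-A, protein tyrosine phosphatase of low molecular weight; Input: 0.625 nM enzyme; Incubation: 50 min dark incubation at room temperature; Signal: endpoint fluorescence intensity from OMFP dephosphorylation; Read-out basis: % inhibition versus control wells.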
Scp-1 inhibitor: Scp-1 phosphatase inhibitors, primary screen, biochemical, colorimetric, uHTS; Carboxy-terminal domain RNA polymerase II polypeptide A small phosphatase 1 (Homo …; Recombinant Scp1, phosphopeptide, malachite green phosphate absorbance; 340,000 tested, 0.88% active; inhibition, % at 20 µM;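 active = inhibition above about 50% at 20 µM, limit read from the data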;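 also: plate controls were DMSO wells with enzyme for no effect and wells lacking enzyme for full effect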
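Incubation: 45 min enzyme reaction at room temperature / System: truncated SCP-1 phosphatase (76-261aa) / Reagent: Phospho 17-mer peptide substrate / Buffer or medium: Acidic Tris acetate buffer with magnesium and detergent / Signal: absorbance at 630 nm / Doses: one concentration, 20 µM, with 1.0% DMSO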
Scp1 confirm: Scp-1 phosphatase inhibitors, retest, confirmation, biochemical, colorimetric, single concentration. recombinant SCP-1 catalytic domain, phosphate release, malachite green absorbance. inhibition, % at 20 µM. 2,500 tested, 61% active. shares compounds with Scp-1 inhibitor;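 also: plate controls were DMSO with enzyme for no effect and buffer wells lacking enzyme for full effect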
MG interference: colorimetric readout interference by compounds, confirmation, artefact control for Scp-1 inhibitor project, biochemical, single concentration; shares compounds with Scp-1 inhibitor; Colorimetric interference counterscreen, malachite green absorbance 630 nm; apparent inhibition (interference), % at 20 µM; 2,500 tested, under 10 active; AID 540313, 2011;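 also: compounds added after enzyme reaction finished so only phosphate colour detection is probed; plate controls were DMSO wells with completed Scp-1 reaction for no effect and substrate wells lacking enzyme for full effect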
Scp1 DSF: Scp-1 binding by thermal shift, confirmation, orthogonal assay for Scp-1 inhibitor project, biophysical, differential scanning fluorimetry. shares compounds with Scp-1 inhibitor. Recombinant SCP1, Sypro Orange thermal shift Tm. thermal shift relative to vanadate control, % at 40 µM. 1,500 tested, 25% active. AID 540329, 2011;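 active = substances whose mean melting-temperature shift, as a percentage of the reference inhibitor's shift, reaches about 5.3%, limit read from the data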;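 also: 0% = Tm of DMSO wells and 100% = Tm with sodium orthovanadate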
Beacon interf DR: spectral interference with molecular beacon fluorescence, dose response, artefact control for DNMT1 inhibitor project, biochemical, fluorescent molecular beacon; shares compounds with DNMT1 inh; spectral interference counter-screen; IC50, µM; 200 tested, under 10 active; AID 602382, 2012; call rule not given here
DNMT1 inh conf: DNMT1 methyltransferase inhibitor retest, confirmation, biochemical, molecular beacon, fluorescence, single concentration; shares compounds with DNMT1 inh; DNMT1 molecular beacon HinP1I cleavage; inhibition, % at 10 µM; 2,300 tested, 8% active;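 active = average inhibition of at least 30% in the single-concentration confirmation test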
Beacon interf: counter-screen for DNMT1 inhibitors: spectral interference; DNMT1 molecular beacon spectral interference counterscreen, fluorescence 485/520; 2,300 tested, 1% active; shares compounds with DNMT1 inh; activation (fluorescence interference), % at 10 µM; AID 602387;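 active = activation of at least 30% at 10 µM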;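 also: DNMT1 catalytic domain with a HinP1I cleavage step and a FAM/dabcyl DNA beacon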
Numbers without * were called inactive; nt = not tested or not shown.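 The calls were made as follows, unless noted: active = inhibition of at least 30% at 20 µM; inactive = the rest.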

SMILES	DNMT1 inh	SUMO1 PPI mod	STEP block	LMPTP block	Scp-1 inhibitor	DNMT1 inh conf	Beacon interf	others
O=C1NC(=O)N(CCc2ccc(F)cc2)C(=O)/C1=C/c1ccco1	98*	80*	48*	66*	92*	5	0	Scp1 confirm=66*;MG interference=-16;Scp1 DSF=-1
Cc1ccc(N2C(=O)NC(=O)/C(=C\c3cc(C)n(-c4sc5c(c4C#N)CCCC5)c3C)C2=O)cc1	70*	51*	3	2	2	20	-5	Beacon interf DR=>99
CCN1C(=O)NC(=O)/C(=C/c2cc(C)n(-c3sc(C)c(C)c3C#N)c2C)C1=O	10	18	-2	0	-3	nt	nt
CCCC[N+]12CCC(CC1)C(=C(c1ccccc1)c1ccccc1)C2	2	2	1	0	98*	nt	nt	Scp1 confirm=86*;MG interference=-7;Scp1 DSF=0
COc1ccc(CN2C(=O)NC(=O)/C(=C\c3ccco3)C2=O)cc1	86*	22	11	29	82*	28	-5	Scp1 confirm=58*;MG interference=-22;Scp1 DSF=5.5*;Beacon interf DR=>99
Cc1cc(/C=C2\C(=O)NC(=O)N(c3ccc(Cl)cc3)C2=O)c(C)n1-c1cccc(C(=O)O)c1	74*	19	13	1	52*	6	0	Scp1 confirm=51*;MG interference=-4;Scp1 DSF=6.9*
COc1ccccc1/C=C1\C(=O)NC(=S)N(c2ccccc2)C1=O	-2	9	0	-2	15	nt	nt
COc1nc2ccccc2c(=O)n1-c1ccc(Cl)cc1	15	0	-1	-1	-7	nt	nt
O=C1NC(=S)N(c2ccccc2)C(=O)/C1=C/c1ccco1	93*	54*	40	7	93*	82*	-11	Beacon interf DR=>99
Nc1c(C(=O)OC2CCCCC2)c2nc3ccccc3nc2n1CC1CCCO1 (stereo not drawn)	-21	19	7	4	0	nt	nt
O=C1NC(=S)NC(=O)C1=Cc1cccn1-c1ccc(O)cc1	84*	11	3	32	56*	65*	-4	Beacon interf DR=>99
CN(C)CCN(C(=O)COc1ccc(Cl)cc1)c1nc2cc3c(cc2s1)OCO3	1	1	1	0	13	nt	nt
Cc1cc(C)cc(N2C(=O)NC(=O)/C(=C\c3cccn3-c3ccc(Cl)cc3)C2=O)c1	17	7	1	-1	-10	nt	nt
O=C1N[C@@H](Cc2ccccc2)C(=O)N2[C@H]1C[C@H]1c3ccccc3N(OOSc3ccccc3)[C@H]12	3	3	0	1	2	nt	nt
COCC(=O)N1Cc2ccccc2-n2nncc2C1	3	2	1	-2	0	nt	nt
Cc1ccc(/C=C2/C(=O)NC(=O)N(CCc3ccc(F)cc3)C2=O)o1	4	9	-1	0	-10	nt	nt
CCOC(=O)c1c(-n2c(C)cc(C=C3C(=O)NC(=S)NC3=O)c2C)sc2c1CCCC2	100*	28	3	2	9	29	-8	Beacon interf DR=>99
COc1nc2ccccc2c(=O)n1-c1ccc(C)cc1	88*	3	-2	1	-2	1	3
CCOc1cccc(N2C(=O)/C(=C/c3ccco3)C(=O)NC2=S)c1	98*	56*	56*	34	74*	80*	0	Scp1 confirm=70*;MG interference=-11;Scp1 DSF=6.4*;Beacon interf DR=>99
Cc1cc(/C=C2/C(=O)NC(=O)N(c3ccc(Br)cc3)C2=O)c(C)n1C	-4	-8	-1	1	-5	nt	nt
CC(C)C1(C)N=C(c2ncccc2C(=O)O)NC1=O (stereo not drawn)	94*	-2	-1	-2	-11	2	3
CCCNC(=O)c1c(N)n(CC2CCCO2)c2nc3ccccc3nc12 (stereo not drawn)	61*	44*	5	4	7	2	5
CC12CCC3C(CCC4CC(=O)OCC43C)C1CCC2O (stereo not drawn)	3	0	1	-2	0	nt	nt
Cc1cccc(-n2c(O)c(C)c(=O)[nH]c2=S)c1	-1	3	15	3	-1	nt	nt
Cc1cc(/C=C2\C(=O)NC(=O)N(c3ccc(Br)cc3)C2=O)c(C)n1-c1cc(C(=O)O)cc(C(=O)O)c1	83*	28	6	5	60*	3	-4	Scp1 confirm=42*;MG interference=-16;Scp1 DSF=-1
SMILES	DNMT1 inh	SUMO1 PPI mod	STEP block	LMPTP block	Scp-1 inhibitor	DNMT1 inh conf	Beacon interf	others
CN1C(=O)/C(=C/c2cccn2-c2ccc3ccccc3c2)C(=O)NC1=S	81*	15	6	6	-4	4	-4
O=C(O)C1C2CCC(O2)C1C(=O)Nc1cccc(Br)c1 (stereo not drawn)	79*	1	0	0	-9	3	4
CC(C)OCCCNC(=O)c1c(N)n(CC2CCCO2)c2nc3ccccc3nc12 (stereo not drawn)	85*	40*	4	13	1	1	9
O=C1NC(=O)N(c2ccc3c(c2)OCO3)C(=O)/C1=C\c1ccc(-c2ccccc2C(=O)O)o1	90*	24	12	4	56*	8	-1	Scp1 confirm=52*;MG interference=-11;Scp1 DSF=3
COc1cccc(N2C(=O)/C(=C/c3ccc(C)o3)C(=O)NC2=S)c1	62*	20	4	1	39	0	2
O=C(CCC(=O)N1CC2C[C@@H](C1)Cn1c2cccc1=O)NCCc1ccccc1F	-5	0	1	0	-4	nt	nt

Source: PubChem
